Assay [1] has as its system A549. In words: Cytotoxicity against human A549 cells assessed as growth inhibition after 48 hrs by resazurin assay. The conditions noted are these: A549, 48 h. It counts as functional, cell-based. A digest of the protocol: (§1)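 Human lung carcinoma A549, colon adenocarcinoma DLD-1 and normal skin fibroblast WS1 cells were tested by resazurin reduction, following an earlier-published protocol. Values are IC50, the concentration inhibiting 50% of cell growth. Etoposide served as the positive control.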

A short description of assay [2]: Cytotoxicity against human DLD1 cells assessed as growth inhibition after 48 hrs by resazurin assay. In kind it is functional, cell-based. Conditions: DLD-1, 48 h. A digest of the protocol: as §1
A short description of assay [3]: Cytotoxicity against human WS1 cells assessed as growth inhibition after 48 hrs by resazurin assay. In kind it is cell-based. Conditions: WS1, 48 h. A digest of the protocol: as §1

pIC50: −log10 of the molar value.

`C=C(C)[C@@H]1CC=C2[C@@H](CC[C@]23C(=C)CC[C@@]3(C)[C@H](C)CC(=O)[C@H]2CC(CCC=C(C)C)=CC[C@]2(C)C(=O)O)[C@@]1(C)CCC(=O)OC`: the pIC50 is 5.14 in assay [1], under 5.00 in assay [2] and under 5.00 in assay [3].

Regarding `C=C(C)[C@@H]1CC=C2[C@@H](CC[C@]23C(=C)CC[C@@]3(C)[C@H](C)CC(=O)[C@H]2CC(CCC=C(C)C)=CC[C@]2(C)C(=O)O)[C@@]1(C)CCC(=O)O`, the pIC50 in assay [1], in assay [2] and in assay [3] was under 5.00 each time.

Regarding `C=C(C)[C@@H]1C=CC2=C3CC[C@@](C)([C@H](C)CC(=O)[C@@H]4CC(CCC=C(C)C)=CC[C@@]4(C)C(=O)O)[C@]3(C)CC[C@H]2[C@@]1(C)CCC(=O)O`, the pIC50 in assay [1], in assay [2] and in assay [3] was under 5.00 each time.

In the case of `C=C(C)[C@@H]1C=CC2=C3CC[C@@](C)([C@H](C)CC(=O)[C@@H]4CC=C(CCC=C(C)C)C[C@@]4(C)C(=O)O)[C@]3(C)CC[C@H]2[C@@]1(C)CCC(=O)OC`, the figures for the pIC50 in assay [1], in assay [2] and in assay [3] were 5.17, under 5.00 and under 5.00, respectively.

Consider `C=C(C)[C@@H]1CC=C2[C@@H](CC[C@]23C(=C)CC[C@@]3(C)[C@H](C)CC(=O)[C@@H]2CC(CCC=C(C)C)=CC[C@@]2(C)C(=O)O)[C@@]1(C)CCC(=O)O`, for which the pIC50 in assay [1], in assay [2] and in assay [3] was under 5.00 in each case.

`C=C(C)[C@@H]1CC=C2[C@@H](CC[C@]3(C)[C@@H]([C@H](C)CC(=O)[C@@H]4CC=C(CCC=C(C)C)C[C@@]4(C)C(=O)O)CC[C@@]23C)[C@@]1(C)CCC(=O)O`: the pIC50 in assay [1], in assay [2] and in assay [3] was under 5.00 throughout.

Regarding `C=C(C)[C@@H]1C=CC2=C3CC[C@@](C)([C@H](C)CC(=O)[C@H]4CC(CCC=C(C)C)=CC[C@]4(C)C(=O)O)[C@]3(C)CC[C@H]2[C@@]1(C)CCC(=O)O`, the pIC50 in assay [1] was 5.05; in assay [2], under 5.00; in assay [3], under 5.00.

As for `C=C(C)[C@@H]1C=CC2=C3CC[C@@](C)([C@H](C)CC(=O)[C@@H]4CC=C(CCC=C(C)C)C[C@@]4(C)C(=O)O)[C@]3(C)CC[C@H]2[C@@]1(C)CCC(=O)O`, the pIC50 in assay [1] is 5.00; in assay [2] it was under 5.00; in assay [3], under 5.00.

Consider `C=C(C)[C@@H]1C=CC2=C3CC[C@@](C)([C@H](C)CC(=O)[C@H]4CC=C(CCC=C(C)C)C[C@]4(C)C(=O)O)[C@]3(C)CC[C@H]2[C@@]1(C)CCC(=O)O`, for which the pIC50 in assay [1], in assay [2] and in assay [3] was under 5.00 throughout.

In the case of `COc1cc([C@@H]2c3cc4c(cc3[C@@H](O[C@@H]3O[C@@H]5CO[C@@H](C)O[C@H]5[C@H](O)[C@H]3O)[C@H]3COC(=O)[C@H]23)OCO4)cc(OC)c1O` [ETOPOSIDE], the values for the pIC50 in assay [1], in assay [2] and in assay [3] were 5.77, 5.70 and under 5.00, respectively.

For the origin of these results see ChEMBL document CHEMBL3758111, “DFT Calculations and ROESY NMR Data for the Diastereochemical Characterization of Cytotoxic Tetraterpenoids from the Oleoresin of Abies balsamea” (J Nat Prod, 2015).
